Source: ChEMBL document CHEMBL3120163, “Octulosonic acid derivatives from Roman chamomile (Chamaemelum nobile) with activities against inflammation and metabolic disorder” (J Nat Prod, 2014)

What was measured:
[1] = target: T1, Oxysterols receptor LXR-alpha (Homo sapiens) (UniProt Q13133); experiment: Activation of LXRalpha in human HepG2 cells at 25 uM after 24 hrs by luciferase reporter gene assay relative to vehicle-treated control; type: cell-based
T1 sequence (whole entry): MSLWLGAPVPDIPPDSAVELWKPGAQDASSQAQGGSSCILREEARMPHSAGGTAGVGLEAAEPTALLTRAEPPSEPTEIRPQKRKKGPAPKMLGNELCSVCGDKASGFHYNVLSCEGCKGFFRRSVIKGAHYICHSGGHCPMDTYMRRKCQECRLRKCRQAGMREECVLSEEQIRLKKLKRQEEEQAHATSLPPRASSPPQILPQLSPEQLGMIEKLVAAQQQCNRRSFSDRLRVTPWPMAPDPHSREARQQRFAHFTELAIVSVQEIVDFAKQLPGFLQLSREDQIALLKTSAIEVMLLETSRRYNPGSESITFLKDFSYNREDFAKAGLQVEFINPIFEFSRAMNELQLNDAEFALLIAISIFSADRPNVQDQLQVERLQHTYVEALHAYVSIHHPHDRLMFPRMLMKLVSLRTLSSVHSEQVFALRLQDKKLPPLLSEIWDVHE
Method in brief: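 HepG2 cells in DMEM with 10% FBS, electroporated (160 V, single 70 ms pulse) with pCMX-hLXRα plus LXRE-tk-luc plasmids; plated at 5 × 10^4 cells/well and grown 24 h. Treated with test compounds for 24 h, then lysed for luciferase read-out. Fold induction calculated against vehicle control; 25-hydroxycholesterol as positive control.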

[2] = target: T2, Growth/differentiation factor 15 (Homo sapiens) (UniProt Q99988); experiment: Activation of NAG-1 in human SW1353 cells at 20 uM after 24 hrs by luciferase reporter gene assay relative to vehicle-treated control; type: cell-based
T2 sequence (whole entry): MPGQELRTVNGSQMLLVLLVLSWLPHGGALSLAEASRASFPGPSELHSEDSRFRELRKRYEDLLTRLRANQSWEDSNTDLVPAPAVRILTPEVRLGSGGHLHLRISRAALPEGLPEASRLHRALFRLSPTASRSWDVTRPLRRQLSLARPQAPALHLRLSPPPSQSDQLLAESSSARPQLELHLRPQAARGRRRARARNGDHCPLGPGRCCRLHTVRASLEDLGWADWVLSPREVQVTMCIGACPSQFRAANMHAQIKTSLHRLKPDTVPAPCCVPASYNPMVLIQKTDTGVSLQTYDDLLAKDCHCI
Method in brief: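 SW1353 chondrosarcoma cells in DMEM/F12 with 10% FBS were electroporated (160 V, one 70 ms pulse) with 25 μg […]. Cells were seeded at 1 × 10^5 per well, then dosed 24 h later for 24 h. Luciferase light output gave fold induction versus vehicle. Positive control: diclofenac.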

[3] = Inhibition of PMA-induced NFkappaB transcriptional activity in human SW1353 cells treated for 30 mins followed by PMA challenge measured after 6 to 8 hrs by luciferase reporter gene assay; type: cell-based
Method in brief: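 After 24 h they were pretreated with compound for 30 min, then stimulated with PMA 70 ng/mL for 6−8 h. Percent decrease in luciferase is relative to vehicle. Positive control: parthenolide.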

RAW264.7 = experiment: Cytotoxicity against mouse RAW264.7 cells up to 50 uM after 48 hrs by neutral red assay; type: cell-based; details: raw264.7, 48 h
HepG2 [4] = experiment: Cytotoxicity against human HepG2 cells up to 50 uM after 48 hrs by neutral red assay; type: cell-based; details: hepg2, 48 h
[5] = target: T3, Nitric oxide synthase, inducible (Mus musculus, UniProt P29477); experiment: Inhibition of iNOS in mouse RAW264.7 cells assessed as LPS-induced nitric oxide production treated for 30 mins followed by LPS challenge measured after 24 hrs by Griess reagent method; type: cell-based
T3 sequence (P29477 whole entry): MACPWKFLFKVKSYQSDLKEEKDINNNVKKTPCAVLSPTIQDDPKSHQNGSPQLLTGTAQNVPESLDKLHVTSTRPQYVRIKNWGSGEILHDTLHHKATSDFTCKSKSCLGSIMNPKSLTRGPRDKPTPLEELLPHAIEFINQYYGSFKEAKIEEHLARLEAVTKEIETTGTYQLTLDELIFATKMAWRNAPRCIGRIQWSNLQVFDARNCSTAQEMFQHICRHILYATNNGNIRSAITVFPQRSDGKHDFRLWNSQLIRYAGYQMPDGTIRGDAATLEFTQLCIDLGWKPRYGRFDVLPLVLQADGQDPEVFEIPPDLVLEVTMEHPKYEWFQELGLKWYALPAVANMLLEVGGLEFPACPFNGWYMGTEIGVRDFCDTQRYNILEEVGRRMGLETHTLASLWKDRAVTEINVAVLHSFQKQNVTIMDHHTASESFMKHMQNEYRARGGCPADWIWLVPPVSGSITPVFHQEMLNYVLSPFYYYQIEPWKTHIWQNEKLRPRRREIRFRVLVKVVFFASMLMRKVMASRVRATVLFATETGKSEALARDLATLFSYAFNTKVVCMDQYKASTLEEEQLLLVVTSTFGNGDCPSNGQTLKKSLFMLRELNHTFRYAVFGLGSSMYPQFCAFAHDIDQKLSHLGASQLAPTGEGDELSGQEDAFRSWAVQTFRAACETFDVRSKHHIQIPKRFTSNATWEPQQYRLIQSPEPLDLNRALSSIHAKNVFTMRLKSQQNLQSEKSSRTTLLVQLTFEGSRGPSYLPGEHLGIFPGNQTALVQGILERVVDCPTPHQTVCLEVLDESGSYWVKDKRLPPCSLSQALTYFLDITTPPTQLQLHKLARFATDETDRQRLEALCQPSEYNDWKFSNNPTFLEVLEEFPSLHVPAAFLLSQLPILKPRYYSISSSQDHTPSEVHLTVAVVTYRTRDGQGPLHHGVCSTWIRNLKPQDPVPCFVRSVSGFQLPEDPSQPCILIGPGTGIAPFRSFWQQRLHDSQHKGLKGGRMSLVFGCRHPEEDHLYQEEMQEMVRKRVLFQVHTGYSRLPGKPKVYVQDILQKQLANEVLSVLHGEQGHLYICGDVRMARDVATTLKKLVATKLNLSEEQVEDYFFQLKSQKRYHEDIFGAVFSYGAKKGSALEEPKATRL
Method in brief: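 RAW264.7 macrophages were grown in phenol red-free RPMI with 10% bovine calf serum. Cells were seeded at 100 000 per well and grown 24 h to at least 75% confluency. Compound was added 30 min before LPS 5 μg/mL, then incubated 24 h. Supernatant nitrite was measured by Griess reagent; percent inhibition is versus vehicle, with IC50 from dose-response curves. Positive control: parthenolide.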

HepG2 [6] = experiment: Antioxidant activity in human HepG2 cells assessed as inhibition of ABAP-induced intracellular peroxyl radical scavenging activity by measuring ROS production measured every 5 mins for 1 hr by fluorescence assay
[7] = target: T4, Peroxisome proliferator-activated receptor alpha (Homo sapiens) (UniProt Q07869); experiment: Activation of PPARalpha in human HepG2 cells at 25 uM after 24 hrs by luciferase reporter gene assay relative to vehicle-treated control; type: cell-based
T4 sequence (whole entry): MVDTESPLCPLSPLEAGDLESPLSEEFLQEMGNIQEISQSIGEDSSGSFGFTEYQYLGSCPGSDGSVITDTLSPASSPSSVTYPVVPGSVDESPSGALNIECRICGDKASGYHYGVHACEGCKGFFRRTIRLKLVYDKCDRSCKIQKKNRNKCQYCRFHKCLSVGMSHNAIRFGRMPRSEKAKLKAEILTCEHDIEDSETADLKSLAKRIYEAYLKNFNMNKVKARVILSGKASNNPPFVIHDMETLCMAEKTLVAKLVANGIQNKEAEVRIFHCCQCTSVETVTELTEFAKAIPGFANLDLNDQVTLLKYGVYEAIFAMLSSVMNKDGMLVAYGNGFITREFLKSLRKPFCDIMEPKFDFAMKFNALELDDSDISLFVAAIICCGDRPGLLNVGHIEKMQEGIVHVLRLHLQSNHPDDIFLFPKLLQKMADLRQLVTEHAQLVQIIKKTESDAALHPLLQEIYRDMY
Method in brief: (§1)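 HepG2 cells in DMEM with 10% FBS were electroporated at 160 V with a single 70 ms pulse. Plasmid pairs were pSG5-PPARα + PPRE X3-tk-luc, pCMV-rPPARγ + pPPREaP2-tk-luc, or pCMX-hLXRα + LXRE-tk-luc. Cells were seeded at 5 × 10^4 per well, grown 24 h, then dosed. After 24 h the cells were lysed and luciferase read. Fold induction is versus vehicle. Positive controls: ciprofibrate, rosiglitazone, 25-hydroxycholesterol.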

[8] = target: T5, Peroxisome proliferator-activated receptor gamma (Homo sapiens) (UniProt P37231); experiment: Activation of PPARgamma in human HepG2 cells at 25 uM after 24 hrs by luciferase reporter gene assay relative to vehicle-treated control; type: cell-based; method in brief: as §1
T5 sequence (whole entry): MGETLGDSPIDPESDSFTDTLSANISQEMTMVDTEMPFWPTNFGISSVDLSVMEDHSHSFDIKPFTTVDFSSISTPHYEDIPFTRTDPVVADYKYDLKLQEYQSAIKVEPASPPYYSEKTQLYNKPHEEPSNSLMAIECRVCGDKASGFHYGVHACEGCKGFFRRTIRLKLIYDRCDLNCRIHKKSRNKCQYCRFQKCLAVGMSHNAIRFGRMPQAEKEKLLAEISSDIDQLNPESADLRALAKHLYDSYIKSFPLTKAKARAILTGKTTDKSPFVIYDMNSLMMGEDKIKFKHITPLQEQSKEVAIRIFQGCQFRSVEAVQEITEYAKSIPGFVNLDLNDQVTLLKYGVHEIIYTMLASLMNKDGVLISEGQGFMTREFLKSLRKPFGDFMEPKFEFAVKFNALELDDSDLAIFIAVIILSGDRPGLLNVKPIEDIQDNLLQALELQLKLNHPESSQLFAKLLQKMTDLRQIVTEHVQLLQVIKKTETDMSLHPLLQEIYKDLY

[9] = Homo sapiens, SW1353, read-out: IC50

Row | Compound | IC50 ([3]; sw1353) | Activity (RAW264.7) | Activity (HepG2 [4]) | IC50 ([5]; raw264.7) | IC50 (HepG2 [6]) | further results
1 | C[C@H](CCCC(C)(C)O)[C@H]1CC[C@H]2[C@@H]3CC=C4C[C@@H](O)CC[C@]4(C)[C@H]3CC[C@]12C |  |  |  |  |  | fold change (FC) [1]: 4.67
2 | O=C(O)Cc1ccccc1Nc1c(Cl)cccc1Cl |  |  |  |  |  | fold change (FC) [2]: 2.65
3 | O=C(/C=C/c1ccc(O)c(O)c1)OC[C@H]1O[C@@]2(C(=O)O)C[C@@H](O)[C@@H](O)[C@@H]1O2 (relative stereo) | Not Active | Non-toxic | Non-toxic | Not Active | > 100 µM | 
4 | CC(C)(Oc1ccc(C2CC2(Cl)Cl)cc1)C(=O)O (configuration not stated) |  |  |  |  |  | fold change (FC) [7]: 4.35
5 | O=C(/C=C/c1ccc(O)c(O)c1)OC[C@H]1O[C@@]2(C(=O)O)C[C@@H](OC(=O)/C=C/c3ccc(O)c(O)c3)[C@@H](OC(=O)/C=C/c3ccc(O)c(O)c3)[C@H]1O2 (relative stereo) | Not Active | Non-toxic | Non-toxic | Not Active | 59.5 µM | 
6 | COC(=O)[C@]12C[C@@H](OC(=O)/C=C/c3ccc(O)c(O)c3)[C@@H](O)[C@H](O1)[C@@H](COC(=O)/C=C/c1ccc(O)c(O)c1)O2 (relative stereo) | Not Active | Non-toxic | Non-toxic | Not Active | 34.5 µM | 
7 | COC(=O)[C@]12C[C@@H](OC(=O)/C=C/c3ccc(O)c(O)c3)[C@@H](OC(=O)/C=C/c3ccc(O)c(O)c3)[C@@H](O1)[C@@H](COC(=O)/C=C/c1ccc(O)c(O)c1)O2 (relative stereo) |  | Non-toxic | Non-toxic | Not Active | 26 µM | IC50 [3, 9]: 42 µM
8 | CC1(COc2ccc(CC3SC(=O)NC3=O)cc2)CCCCC1 (configuration not stated) |  |  |  |  |  | fold change (FC) [8]: 3.65
9 | COC(=O)[C@]12C[C@@H](O)[C@@H](O)[C@H](O1)[C@@H](COC(=O)/C=C/c1ccc(O)c(O)c1)O2 (relative stereo) | Not Active | Non-toxic | Non-toxic | Not Active | 86 µM | 
10 | C=C1C(=O)O[C@@H]2C3O[C@]3(C)CC/C=C(\C)CC[C@@H]12 (some centres not stated) |  |  |  |  |  | IC50 [3, 9]: 1.63 µM; IC50 ([5]; read-out: IC50): 1.05 µM
11 | O=c1c(O)c(-c2ccc(O)c(O)c2)oc2cc(O)cc(O)c12 [QUERCETIN] |  |  |  |  | 11 µM | 
12 | O=C(/C=C/c1ccc(O)c(O)c1)OC[C@H]1O[C@@]2(C(=O)O)C[C@@H](OC(=O)/C=C/c3ccc(O)c(O)c3)[C@@H](O)[C@@H]1O2 (relative stereo) | Not Active | Non-toxic | Non-toxic | Not Active | 79 µM | 
